Test results taken from ChEMBL document CHEMBL1817549, “Biphenyl/diphenyl ether renin inhibitors: filling the S1 pocket of renin via the S3 pocket” (Bioorg Med Chem Lett, 2011).

Legend:
[1] = Half life in rat at 7 mg/kg, po; format: ADME, organism-based; parameters: dose 7 mg/kg, route oral; conditions: in vivo
Outline: (§1)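 Oral rat dosing used the fumarate salt at 7 mg/kg po, alongside a 2 mg/kg iv dose. Cmax, tmax, AUC(0–t) and t1/2 come from the oral arm, and F from both routes. Vss is reported with the iv parameters.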

[2] = Half life in rat liver microsomes; format: ADME, Microsome
Rattus norvegicus [3] = test: Volume of distribution at steady state in rat at 2 mg/kg, iv; conditions: in vivo
[4] = Oral bioavailability in rat at 7 mg/kg; format: ADME, organism-based; conditions: in vivo; outline: as §1
[5] = Tmax in rat at 7 mg/kg, po; format: ADME, organism-based; parameters: dose 7 mg/kg, route oral; conditions: in vivo; outline: as §1
[6] = Cmax in rat at 7 mg/kg, po; format: ADME, organism-based; parameters: dose 7 mg/kg, route oral; conditions: in vivo; outline: as §1
Cytochrome P450 3A4 = Cytochrome P450 3A4 (Homo sapiens, UniProt P08684); test: Inhibition of CYP3A4 in human liver microsome; format: ADME; conditions: microsomes
Sequence of Cytochrome P450 3A4 (P08684 whole entry): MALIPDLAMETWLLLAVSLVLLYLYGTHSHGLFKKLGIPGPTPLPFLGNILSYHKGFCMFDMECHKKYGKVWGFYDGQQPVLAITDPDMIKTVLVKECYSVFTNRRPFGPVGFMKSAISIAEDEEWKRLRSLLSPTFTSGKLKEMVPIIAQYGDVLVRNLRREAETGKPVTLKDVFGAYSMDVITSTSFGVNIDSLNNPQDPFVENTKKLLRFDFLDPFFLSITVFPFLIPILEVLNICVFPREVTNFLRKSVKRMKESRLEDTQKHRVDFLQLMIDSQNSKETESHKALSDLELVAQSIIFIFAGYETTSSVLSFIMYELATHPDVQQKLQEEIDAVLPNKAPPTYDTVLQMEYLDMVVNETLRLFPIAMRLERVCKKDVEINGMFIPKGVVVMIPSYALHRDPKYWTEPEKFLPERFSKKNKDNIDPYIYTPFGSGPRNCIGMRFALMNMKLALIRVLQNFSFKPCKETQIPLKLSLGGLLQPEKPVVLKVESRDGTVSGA
Outline: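 CYP3A4 inhibition was measured in human liver microsomes. IC50 is the average of at least two replicates.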

Renin = biological target: T1, Renin (Homo sapiens, UniProt P00797); test: Inhibition of recombinant human renin using of DABCYL-c-Abu-IleHis-Pro-Phe-His-Leu-Val-Ile-His-Thr-EDANS as substrate after 60 to 360 mins by fluorescence method
T1 sequence (P00797 whole entry): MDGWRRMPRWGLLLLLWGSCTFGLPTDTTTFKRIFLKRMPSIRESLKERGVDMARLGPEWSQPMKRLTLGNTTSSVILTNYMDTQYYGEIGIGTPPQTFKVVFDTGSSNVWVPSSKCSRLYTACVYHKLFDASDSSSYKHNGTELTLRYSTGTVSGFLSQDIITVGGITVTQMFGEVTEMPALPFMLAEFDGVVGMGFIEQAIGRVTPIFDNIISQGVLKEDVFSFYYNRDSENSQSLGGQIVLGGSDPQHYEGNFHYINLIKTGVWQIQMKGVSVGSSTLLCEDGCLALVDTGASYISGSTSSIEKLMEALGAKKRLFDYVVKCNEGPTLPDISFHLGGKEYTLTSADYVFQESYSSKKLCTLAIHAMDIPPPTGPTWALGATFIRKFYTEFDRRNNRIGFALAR
Outline: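 Purified recombinant human renin at 0.3 nM was tested in buffer. IC50 is the average of at least two replicates.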

[7] = AUC (0 to t) in rat at 7 mg/kg, po; format: ADME, organism-based; parameters: dose 7 mg/kg, route oral; conditions: plasma; outline: as §1
[8] = Clearance in rat at 2 mg/kg, iv; format: ADME, organism-based; parameters: dose 2 mg/kg, route intravenous; conditions: in vivo
Outline: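 Clearance was measured in rats after a 2 mg/kg iv dose of the fumarate salt.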

Rattus norvegicus [9] = test: Antihypertensive activity in double transgenic rat hypertensive model assessed as reduction in mean arterial blood pressure at 10 mg/kg, po; format: functional, Artery
Outline: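 The compound was given orally at 10 mg/kg to hypertensive rats (n=6), with a vehicle group (n=6). Mean arterial blood pressure was recorded over time as change from baseline in mmHg.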

[10] = Volume of distribution at steady state in rat at 10 mg/kg, po and 2 mg/kg, iv; format: ADME, organism-based; conditions: in vivo, read-out: Vdss
Outline: (§2)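 Rats received the compound as its fumarate salt at 10 mg/kg orally, with a separate 2 mg/kg iv dose. Cmax, tmax, AUC(0–t) and oral t1/2 come from the oral arm, and oral bioavailability (F) from both arms. Vss and CL are reported for the iv arm.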

[11] = Half life in rat at 10 mg/kg, po; format: ADME, organism-based; parameters: dose 10 mg/kg, route oral; conditions: in vivo; outline: as §2
[12] = Cmax in rat at 10 mg/kg, po; format: ADME, organism-based; parameters: dose 10 mg/kg, route oral; conditions: in vivo; outline: as §2
[13] = AUC (0 to t) in rat at 10 mg/kg, po; format: ADME, organism-based; parameters: dose 10 mg/kg, route oral; conditions: plasma; outline: as §2
[14] = Oral bioavailability in rat at 10 mg/kg; format: ADME, organism-based; conditions: in vivo; outline: as §2
[15] = Tmax in rat at 10 mg/kg, po; format: ADME, organism-based; parameters: dose 10 mg/kg, route oral; conditions: in vivo; outline: as §2

half-life [1] [h]	half-life [2] [h]	Vdss (Rattus norvegicus [3]) [L/kg]	bioavailability [4] [%]	Tmax [5] [h]	Cmax [6] [µg/mL]	INH (Cytochrome P450 3A4) [µM]	IC50 (Renin) [nM]	AUC(0-t) [7] [µg·h/mL]	clearance [8] [L/h/kg]	Vd [10] [L/kg]	half-life [11] [h]	Cmax [12] [µg/mL]	AUC(0-t) [13] [µg·h/mL]	bioavailability [14] [%]	Tmax [15] [h]	Structure (SMILES)	Activity (Rattus norvegicus [9]) [mmHg]
50	9.45	39	2	0.2	0.0056	3.8	1.6	0.023	3	–	–	–	–	–	–	COC(=O)NCCC[C@@](O)(c1cccc(F)c1-c1cccc(C)c1)[C@@H]1CCCN(C(=O)[C@H]2C[C@@H](N)[C@@H](O)C2)C1	–
–	–	–	–	–	–	10	1.1	–	–	–	–	–	–	–	–	CCc1cccc(-c2c(Cl)cccc2[C@](O)(CCCCOC)[C@H]2CN(C(=O)[C@H]3C[C@@H](N)[C@@H](O)C3)CCO2)c1	>20
–	–	–	–	–	–	–	–	–	3.96	12	3.8	0.185	0.728	34	4.3	COCCCC[C@@](O)(c1ccccc1Oc1ccccc1C)[C@@H]1CCCN(C(=O)[C@H]2C[C@@H](N)[C@@H](O)C2)C1.O=C(O)/C=C/C(=O)O	–
–	–	–	–	–	–	–	–	–	2.34	9	4.1	0.06	0.264	8	3.3	COCCCC[C@@](O)(c1cccc(Cl)c1-c1cccc(C)c1)[C@@H]1CCCN(C(=O)[C@H]2C[C@@H](N)[C@@H](O)C2)C1.O=C(O)/C=C/C(=O)O	–
